Test results from ChEMBL document CHEMBL2034852, “Flacourtosides A-F, phenolic glycosides isolated from Flacourtia ramontchi” (J Nat Prod, 2012).
Active and inactive are the calls of the source. The rule behind the calls is not given here.

Legend:
[1] = (§1) Cytotoxicity against African green monkey Vero cells after 6 to 7 days by MTS assay; format: cell-based; conditions: chlorocebus sabaeus, Vero cells
Summary of the method: (§2)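 Vero cells (subcultured 1:4, grown 7 days) seeded at 25 000 cells per well with serial compound dilutions in MEM Rega3 with 2% FCS, L-glutamine and bicarbonate. Incubated 6−7 days at 37 °C, 5% CO2. Medium then replaced with 5% MTS in phenol red-free medium for 1.5 h, A498 read. CC50 taken from dose−response curves as % of controls; multiple independent experiments.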

[2] = Inhibition of Dengue virus NS5 polymerase assessed as inhibition of radiolabeled guanosine incorporation into homopolymeric cytosine RNA template by liquid scintillation counting
Summary of the method: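 DENV-2 NS5 polymerase, produced and purified by a prior method, assayed by radiolabeled guanosine incorporation on a homopolymeric cytosine RNA template. IC50 fitted by % enzyme activity = 100/[…], with I the inhibitor concentration; 3′-deoxy-GTP served as reference.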

[3] = tested on: Chikungunya virus; assay: Antiviral activity against Chikungunya virus infected in Vero cells assessed as inhibition of virus-induced cytopathic effect after 6 to 7 days by MTS assay; format: functional, cell-based
[4] = tested on: Vero; assay: as §1; format: cell-based; conditions: chlorocebus sabaeus, vero; summary of the method: as §2

SMILES	CC50 [1]	IC50 [2]	Activity [3]	Activity [4]
C=C(C)[C@@H]1CC[C@]2(C(=O)O)CC[C@]3(C)[C@H](CC[C@@H]4[C@@]5(C)CC[C@H](OC(=O)/C=C/c6ccc(O)c(O)c6)C(C)(C)[C@@H]5CC[C@]43C)[C@@H]12	6.9 µM	0.85 µM	–	–
Nc1nc2c(ncn2[C@@H]2O[C@H](COP(=O)(O)OP(=O)(O)OP(=O)(O)O)C[C@H]2O)c(=O)[nH]1	–	0.02 µM	–	–
O=Cc1cc(O)ccc1O[C@@H]1O[C@H](COC(=O)c2ccccc2)[C@@H](O)[C@H](O)[C@H]1O [FLACOURTOSIDE B]	–	71.1 µM	inactive	–
O=Cc1cc(O)ccc1O[C@@H]1O[C@H](COC(=O)c2ccccc2)[C@@H](O)[C@H](O[C@@H]2O[C@H](COC(=O)c3ccccc3)[C@@H](O)[C@H](O)[C@H]2O)[C@H]1O [FLACOURTOSIDE C]	–	23.8 µM	inactive	–
O=C(OC[C@H]1O[C@@H](Oc2ccc(O)cc2COC(=O)C2(O)CC(=O)[C@@H](O)[C@@H](O)[C@H]2O)[C@H](OC(=O)c2ccccc2)[C@@H](O)[C@@H]1O)c1ccccc1 (some centres undefined) [FLACOURTOSIDE D]	–	35.5 µM	inactive	–
O=C(OC[C@H]1O[C@@H](Oc2ccc(O)cc2COC(=O)[C@@]2(O)[C@H](O)C=CC(=O)[C@@H]2O)[C@H](O)[C@@H](OC(=O)c2ccccc2)[C@@H]1O)c1ccccc1 [FLACOURTOSIDE E]	–	13.4 µM	inactive	Non-toxic
O=C(OC[C@H]1O[C@@H](Oc2ccc(O)cc2COC(=O)[C@@]2(O)[C@H](O)C=CC(=O)[C@@H]2OC(=O)c2ccccc2)[C@H](OC(=O)c2ccccc2)[C@@H](O)[C@@H]1O)c1ccccc1 [FLACOURTOSIDE F]	–	39.8 µM	inactive	–
O=C(OC[C@H]1O[C@@H](Oc2ccc(O)cc2COC(=O)c2ccccc2O)[C@H](O)[C@@H](O)[C@@H]1O)c1ccccc1 [ITOSIDE H]	–	37.8 µM	–	–
O=C(OC[C@H]1O[C@@H](Oc2ccc(O)cc2CO)[C@H](O)[C@@H](O)[C@@H]1O)c1ccccc1 [POLIOTHYRSOSIDE]	–	> 50 µM	–	–
O=C(OC[C@H]1O[C@@H](Oc2ccc(O)cc2COC(=O)c2cccc(O)c2O)[C@H](OC(=O)c2ccccc2)[C@@H](O)[C@@H]1O)c1ccccc1 [SCOLOCHINENOSIDE D]	–	9.5 µM	–	Non-toxic
O=C(OC[C@H]1O[C@@H](Oc2ccc(O)cc2COC(=O)[C@@]2(O)[C@H](O)C=CC(=O)[C@@H]2O)[C@H](OC(=O)c2ccccc2)[C@@H](O)[C@@H]1O)c1ccccc1 [XYLOSMIN]	–	24.3 µM	–	–
